These results are taken from ChEMBL document CHEMBL4265954, “Discovery of potent liver-selective stearoyl-CoA desaturase-1 (SCD1) inhibitors, thiazole-4-acetic acid derivatives, for the treatment of diabetes, hepatic steatosis, and obesity” (Eur J Med Chem, 2018).

In data set [1] the test system is Rattus norvegicus. Put plainly: Ex vivo inhibition of SCD1 in high sucrose diet Sprague-Dawley rat epididymal adipose tissue treated orally for 6 hrs followed by incubation with [14C]stearoyl-CoA substrate for 10 mins by TLC assay. Type of data set: organism-based. To be noted: po. In short, it runs like this: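 Sprague-Dawley rats on a high sucrose diet, given oral 1 or 10 mg/kg. Liver, epididymal adipose and eyelid were taken 6 h later and homogenized. S9 SCD activity was measured by [14C]stearoyl-CoA conversion to oleate and quantified by AgNO3 TLC imaging. Result is % remaining activity versus control, mean ± SD, n=3.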

Data set [2] in a line: Total clearance in Sprague-Dawley rat at 1 mg/kg, iv. As to conditions: in vivo. It counts as ADME, organism-based. In short, it runs like this:
(§1)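 Single intravenous dose of 1 mg/kg, with a parallel oral arm at 10 mg/kg, given to two male animals per species: C57BL/6J mice and Sprague Dawley rats. Total body clearance was derived from the plasma concentration–time profile of the compound.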

In data set [3] the test system is Mus musculus. The data set is described as follows: Ex vivo inhibition of SCD1 in C57BL/6J mouse eyelid assessed as residual activity at 100 mg/kg, po treated for 24 hrs followed by incubation with [14C]stearoyl-CoA substrate for 30 mins by TLC assay relative to control. Type of data set: organism-based. The method, boiled down:
(§2)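 Male 6-week-old C57BL/6J mice dosed orally as a suspension in 0.5% methylcellulose. Liver or eyelid was taken 6 or 24 h later and homogenized in 100 mM Tris-HCl pH 7.4 with 0.25 M sucrose. S9 was obtained at 10,000 × g, 4 °C. S9 was incubated with [14C]stearoyl-CoA, NADH, MgCl2 and cytochrome b5 at room temperature, 10 min for liver and 30 min for eyelid. Lipids were saponified and run on AgNO3 TLC to quantify stearate and oleate. Result is % of vehicle control.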

Data set [4] relates to Rattus norvegicus. The data set is described as follows: Toxicity in Sprague-Dawley rat at 100 mg/kg, po once daily for 2 weeks. Type of data set: organism-based. As to conditions: in vivo, 336 h. In short, it runs like this: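 Male Sprague Dawley rats, 6 weeks old (5 per group), were dosed orally once daily for 2 weeks at 100 or 1000 mg/kg as a suspension in 0.5% methylcellulose; controls received vehicle. Readouts: clinical observations, body weight, food consumption, ophthalmoscopy in week 2, and terminal necropsy, hematology, clinical chemistry, organ weights and histopathology. Plasma levels were measured 24 h post-dose on days 1, 5 and 10.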

Data set [5] relates to Mus musculus. The data set is described as follows: Ex vivo inhibition of SCD1 in C57BL/6J mouse eyelid assessed as residual activity at 1 mg/kg, po treated for 6 hrs followed by incubation with [14C]stearoyl-CoA substrate for 30 mins by TLC assay relative to control. Type of data set: organism-based. The method, boiled down: as §2
Data set [6] addresses T1, Acyl-CoA desaturase 1 (Rattus norvegicus, UniProt P07308).
T1 sequence (P07308 whole entry): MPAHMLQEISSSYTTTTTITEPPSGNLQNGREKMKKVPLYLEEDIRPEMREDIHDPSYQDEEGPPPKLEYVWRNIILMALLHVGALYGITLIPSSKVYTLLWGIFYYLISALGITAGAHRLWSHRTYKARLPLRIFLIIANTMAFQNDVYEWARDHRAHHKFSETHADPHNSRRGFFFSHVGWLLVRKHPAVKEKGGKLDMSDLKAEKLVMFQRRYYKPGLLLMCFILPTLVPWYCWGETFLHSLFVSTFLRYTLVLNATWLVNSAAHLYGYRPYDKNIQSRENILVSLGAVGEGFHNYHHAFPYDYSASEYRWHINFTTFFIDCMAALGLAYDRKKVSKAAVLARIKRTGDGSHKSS
Put plainly: Inhibition of rat liver microsome SCD assessed as reduction in [3H]H2O production using stearoyl [9,10-3H]CoA as substrate in presence of NADH incubated for 30 mins by scintillation counting method. It counts as microsomes. The method, boiled down: (§3)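 Desaturation of [9,10-3H]stearoyl-CoA measured as released [3H]H2O. Water was separated from charcoal-adsorbed substrate by filtration and counted by scintillation. Remaining activity = (compound − background)/(control − background). DMSO wells served as control and pre-stopped wells as background. IC50 was interpolated from the two points bracketing 50%.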
(Microsomes from liver hold many membrane-bound enzymes, among them those of drug oxidation.)

A short description of data set [7]: Total clearance in C57BL/6J mouse at 1 mg/kg, iv. Type of data set: ADME, organism-based. To be noted: in vivo. The method, boiled down: as §1
Data set [8] in a line: Apparent permeability of the compound in human Caco2 cells. It counts as ADME, cell-based. As to conditions: Caco-2. (Caco-2 monolayers are a common model of the intestinal barrier.)
Data set [9] can be described thus: Apparent terminal half life in Sprague-Dawley rat at 10 mg/kg, po. Type of data set: ADME, organism-based. As to conditions: in vivo, read-out: betat1/2(app) (converted). The method, boiled down:
(§4)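 Two male Sprague-Dawley rats per route, 10 mg/kg po and 1 mg/kg iv. Cmax, tmax, terminal-phase half-life and AUC0-inf were taken from plasma concentration–time curves. Bioavailability was derived from the po and iv data.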

Data set [10] deals with T2, Acyl-CoA desaturase 1 (Mus musculus, UniProt P13516).
T2 sequence (P13516 whole entry): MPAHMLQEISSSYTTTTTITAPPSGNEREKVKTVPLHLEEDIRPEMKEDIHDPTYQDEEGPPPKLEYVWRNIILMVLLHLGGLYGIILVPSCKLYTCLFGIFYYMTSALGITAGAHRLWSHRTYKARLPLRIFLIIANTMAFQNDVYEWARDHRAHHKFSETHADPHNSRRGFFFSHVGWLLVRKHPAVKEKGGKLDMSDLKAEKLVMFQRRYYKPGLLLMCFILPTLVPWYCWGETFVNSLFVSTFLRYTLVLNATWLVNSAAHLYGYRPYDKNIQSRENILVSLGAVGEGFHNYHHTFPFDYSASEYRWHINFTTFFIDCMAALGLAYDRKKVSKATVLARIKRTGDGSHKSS
Put plainly: Inhibition of mouse liver microsome SCD assessed as reduction in [3H]H2O production using stearoyl [9,10-3H]CoA as substrate in presence of NADH incubated for 30 mins by scintillation counting method. Type of data set: microsomes. In short, it runs like this: as §3

In data set [11] the test system is Mus musculus. Put plainly: Antiobesity activity in high fat diet fed C57BL/6J mouse assessed as reduction in diet-induced body weight gain administered orally as diet mixture for 43 days. It counts as functional, organism-based. The method, boiled down:
(§5)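 C57BL/6J mice, individually housed, fed HFD for one month, then given HFD admixed with drug (0.0040% for 3 mg/kg/day, 0.0133% for 10 mg/kg/day) for 43 days, from 10 to 16 weeks of age. Chow-fed normal group as control. Body weight measured every 3–4 days. Mean ± SD, n=5–8. Dunnett's test versus HFD control.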

A short description of data set [12]: Cmax in Sprague-Dawley rat at 10 mg/kg, po. Type of data set: ADME, organism-based. The arrangement: dose 10 mg/kg, route oral. As to conditions: in vivo. The method, boiled down: as §4
Data set [13] is described as follows: Plasma concentration in high sucrose diet Sprague-Dawley rat at 10 mg/kg, po treated after 6 hrs. It counts as ADME, organism-based. The method, boiled down: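 Sprague-Dawley rats on a high sucrose diet, given a single oral 10 mg/kg dose. Plasma, liver and eyelid drug concentrations were measured 6 h later, n=3. Liver/eyelid ratio was taken from the tissue concentrations.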

Data set [14] can be described thus: Oral bioavailability in C57BL/6J mouse at 10 mg/kg. It counts as ADME, organism-based. As to conditions: in vivo. The method, boiled down: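 Two male C57BL/6J mice per route, 10 mg/kg po and 1 mg/kg iv. Plasma concentration–time profiles gave Cmax, tmax, terminal half-life and AUC0-inf. Bioavailability was derived from the po and iv data.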
Data set [15] relates to Mus musculus. Put plainly: Antiobesity activity in high fat diet fed C57BL/6J mouse assessed as reduction in diet-induced body weight gain at 10 mg/kg, po administered as diet mixture for 43 days relative to control. Type of data set: functional. The arrangement: scale not given: the % may be the effect or the level left. In short, it runs like this:
as §5

Consider `CCCCc1ccccc1NCc1ccc(C(=O)Nc2nc(CC(=O)O)cs2)s1`, for which, in the data set with Rattus norvegicus [1], the “inhibition (INH)” value is recorded as “Dose-dependent effect”. The clearance (commonly a measure of how efficiently the substance is removed, as volume per time) in data set [2] was 3.5 mL/min/kg; in [7], 10.2 mL/min/kg. Further, the Activity with Mus musculus [3] is 57%; with Rattus norvegicus [4] it was “Non-Toxic”; in the data set on Mus musculus [5], 97%; in the data set on Mus musculus [11], “Dose-dependent effect”; in the data set on Mus musculus [15], 6%. The IC50 (commonly the concentration needed to halve the response being measured) at Acyl-CoA desaturase 1 [6] stood at 6.5 nM; at Acyl-CoA desaturase 1 [10], 5.4 nM. In addition, the Papp (as a rule, a coefficient for how fast a substance crosses the barrier) in data set [8] was 43.6 ×10⁻⁶ cm/s. Moreover, in data set [9], the half-life is 4.7 h. The Cmax (in general, the maximum level reached in the sampled fluid or tissue) in data set [12] stood at 8 µM. The same compound returned a concentration at 6 h in [13] of 0.552 µM. Further, the bioavailability (in general, the share of a dose that reaches the circulation, judged against a reference dose that is usually intravenous) in [14] was 28%.
